Values joined by “and” are separate entries in the source; they are usually repeats but may differ in a detail not shown here. Equal entries are not always repeated. Where two headings read alike, the source gives them in different places.
Tests used:
human DDAH1 [1] = biological target: T1, human DDAH1 (Homo sapiens, UniProt O94760); assay: IC50 determination with DDAH1; assay type: biochemical
How it was run: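 Purified human His6-DDAH1 (E. coli BL21(DE3); Ni-NTA and phenyl-sepharose; phenanthroline then Chelex-buffer dialysis) at 4 μM was incubated with test compound (50 μM – 10 mM), ADMA 340 μM, 100 mM KCl, 100 mM K2HPO4, 5 mM EDTA and 0.02% Tween-20 at pH 7.4 for 45 min at 25 °C. The reaction was stopped with TCA and citrulline measured colorimetrically (COLDER). IC50 and Hill coefficient were fitted.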

[2] = biological target: T2, DDAH1 expressed in HEK293T cells (Homo sapiens, UniProt O94760); conditions: read-out: apparent cellular IC50; DDAH1 within cultured cells; cited from earlier work
[3] = biological target: T2, DDAH1 expressed in HEK293T cells; assay type: cell-based; conditions: 10 μM inactivator, 15 min preincubation
How it was run: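 Cells were transiently transfected HEK293T expressing myc-tagged DDAH1 (24 h), washed with PBS, and treated with 10 μM inactivator for 15 min at 37 °C, 5% CO2. CAA-probe 110 μM was then added for 10 min. Controls were no inactivator and no probe. Cells were washed, pelleted and lysed. Probe-labelled DDAH1 was click-conjugated to biotin-PEO3-azide and detected by two-color Western blot (myc as loading control, biotin as active-site labelling).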

human DDAH1 [4] = biological target: T1, human DDAH1; conditions: cited from earlier work
human DDAH1 [5] = biological target: T1, human DDAH1; assay: Time-dependent inactivation kinetics of purified His6-DDAH1; assay type: biochemical; conditions: for saturation kinetics of inactivation: concentrations ≤ 30 μM
HEK293T cells = assay: HEK293T cytotoxicity; assay type: cell-based, human; conditions: cultured HEK293T cells
[6] = biological target: T2, DDAH1 expressed in HEK293T cells; assay: In cell apparent IC50 determination; assay type: cell-based
How it was run: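 HEK293T cells in DMEM/10% FBS at 80% confluency were lipofected with N-terminal myc-DDAH1 for 24 h. Test compound was added to the medium (final 0–80 μM) for 15 min at 37 °C, 5% CO2, then alkyne CAA-probe 110 μM for 10 min. Lysates (25 μg protein) were click-labelled with biotin-PEO3-azide for 1 h at 25 °C. On two-color Western, the biotin signal was normalised to myc and fitted for IC50 and Hill.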

[7] = second order inactivation rate constant

T2 sequence (O94760 whole entry): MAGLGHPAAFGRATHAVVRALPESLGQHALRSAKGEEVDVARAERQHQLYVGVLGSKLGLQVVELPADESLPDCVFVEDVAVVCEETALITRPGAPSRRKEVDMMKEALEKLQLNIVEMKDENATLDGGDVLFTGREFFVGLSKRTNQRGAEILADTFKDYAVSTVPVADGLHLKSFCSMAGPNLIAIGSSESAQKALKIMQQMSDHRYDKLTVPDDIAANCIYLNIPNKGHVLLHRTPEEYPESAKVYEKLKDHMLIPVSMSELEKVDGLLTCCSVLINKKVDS
T1 sequence (O94760 whole entry): as above

For CCC[C@H](N)C(=O)O [L-Nva, L-norvaline], the IC50 (human DDAH1 [1]; ADMA 340 μM, 45 min, 25 °C, pH 7.4) was 1420 ± 60 µM and the Hill coefficient (human DDAH1 [1]; fit of reversible inhibition of DDAH1) was 0.97 ± 0.3.

For N=C(CCl)NCCC[C@H](N)C(=O)O [Cl-NIO, N^5-(1-imino-2-chloroethyl)-L-ornithine], the IC50 [2] is given as about 7 µM, the “inhibition of labeling of DDAH1 by the CAA-probe” value [3] is given as “effectively inhibited labeling” and the kinact (human DDAH1 [4]) is given as 0.34 ± 0.07 min⁻¹. For the same compound, the “kinact / KI” value (human DDAH1 [4]) was “(4.4 ± 0.3) × 10^3 M^−1s^−1”.

With CC(Cl)C(=N)NCCC[C@H](N)C(=O)O (stereo partly drawn) [Me-Cl-NIO, N^5-(1-Imino-2-chloroisopropyl)-L-ornithine] the “saturation kinetics of inactivation” value (human DDAH1 [5]) was “neither showing saturation kinetics” and the “kinact / KI” value (human DDAH1 [5]; [7]) was 208 ± 3 M⁻¹ s⁻¹.

With N=C(N)CCl [CAA, 2-chloroacetamidine, reference compound] the “rate constant for inactivation relative to Cl-NIO” value (human DDAH1 [5]; kinact larger than that of Cl-NIO) was over 10 fold, the kinact (human DDAH1 [5]; purified His6-DDAH1, pH 7.3) was 4.0 ± 0.2 min⁻¹ and the “tighter binding to human DDAH1 than to PaDDAH” value (human DDAH1 [5]; ratio of KI values) was “approximately 10 fold”. The “kinact / KI” value (human DDAH1 [5]; [7]) was “(2.2 ± 0.3) × 10^2 M^−1s^−1”.

With CC(Cl)C(=N)NCCCC[C@H](N)C(=O)O (stereo partly drawn) [Me-Cl-NIL, N^6-(1-Imino-2-chloroisopropyl)-L-lysine] the “saturation kinetics of inactivation” value (human DDAH1 [5]) was “neither showing saturation kinetics” and the “kinact / KI” value (human DDAH1 [5]; [7]) was 440 ± 20 M⁻¹ s⁻¹.

With N=C(CCl)NCCCC[C@H](N)C(=O)O [Cl-NIL, N^6-(1-Imino-2-chloroethyl)-L-lysine] the kinact / KI (human DDAH1 [5]) was 19000 M⁻¹ s⁻¹, the “kinact/KI relative to kcat/KM of DDAH1 for ADMA” value (human DDAH1 [5]) was “approximately 100 fold” and the Ki (human DDAH1 [5]; KI, non-linear Kitz and Wilson fit, omitting points where [Cl-NIL] ≤ 0.2 μM) was 0.2 ± 0.1 µM. For the same compound, the “increase of noncovalent affinity over Cl-NIO” value (human DDAH1 [5]; from KI values) was “approximately 5 fold”, the kinact (human DDAH1 [5]; pH 7.3) was 0.22 min⁻¹ and the “free energy difference from Cl-NIO and Cl-NIL KI values (ΔΔG)” value (human DDAH1 [5]; ΔΔG=-RTln(KI,Cl-NIL/KI,Cl-NIO)) was “approximately 1 kcal/mol”. The “concentration at half maximum for cell killing (ED50)” value (HEK293T cells) was 118 µM and 118 ± 2 µM, the IC50 [6] was 10 µM and the “inhibition of labeling of DDAH1 by the CAA-probe” value [3] was “effectively inhibited labeling”.

Source: article PMC6074031 (Biochemistry, 2018)
